Columns and labels:
Cannabinoid receptor 2 [1] = target: T1, Cannabinoid receptor 2 (Homo sapiens, UniProt P34972); assay: Agonist activity at cloned human CB2 receptor in Sf9 cells assessed by [35S]GTPgammaS binding assay relative to delta9-THC; assay type: functional
Cannabinoid receptor 2 [2] = target: T1, Cannabinoid receptor 2; assay: Displacement of [3H]CP-55940 from human CB2 receptor
Cannabinoid receptor 1 = Cannabinoid receptor 1 (Homo sapiens, UniProt P21554); assay: Displacement of [3H]CP-55940 from human CB1 receptor
Cannabinoid receptor 2 [3] = target: T1, Cannabinoid receptor 2; assay: Agonist activity at cloned human CB2 receptor in Sf9 cells assessed as stimulation of [35S]GTPgammaS binding assay; assay type: functional
Summary of the method: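 Sf9 membranes carrying cloned human CB2, in 50 mM Hepes, 20 mM NaOH, 100 mM NaCl, 1 mM EDTA, 5 mM MgCl2, 0.1% BSA plus GDP, pH 7.4. 10-point dose–response with [35S]GTPγS (~130,000 dpm/well), 1 h, room temperature. Filtered and washed (Tris/MgCl2/NaCl pH 7.4, 4 °C), then scintillation counted.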

T1 sequence (P34972 whole entry): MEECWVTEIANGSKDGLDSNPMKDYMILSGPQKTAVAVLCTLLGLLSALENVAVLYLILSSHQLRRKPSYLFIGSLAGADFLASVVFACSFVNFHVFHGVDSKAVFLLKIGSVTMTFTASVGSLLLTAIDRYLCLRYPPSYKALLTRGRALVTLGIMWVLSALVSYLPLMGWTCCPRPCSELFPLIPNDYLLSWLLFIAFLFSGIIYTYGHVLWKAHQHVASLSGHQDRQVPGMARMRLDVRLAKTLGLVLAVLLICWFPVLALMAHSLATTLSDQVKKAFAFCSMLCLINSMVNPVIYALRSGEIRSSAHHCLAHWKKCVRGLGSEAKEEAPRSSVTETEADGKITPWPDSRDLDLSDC
Sequence of Cannabinoid receptor 1 (P21554 whole entry): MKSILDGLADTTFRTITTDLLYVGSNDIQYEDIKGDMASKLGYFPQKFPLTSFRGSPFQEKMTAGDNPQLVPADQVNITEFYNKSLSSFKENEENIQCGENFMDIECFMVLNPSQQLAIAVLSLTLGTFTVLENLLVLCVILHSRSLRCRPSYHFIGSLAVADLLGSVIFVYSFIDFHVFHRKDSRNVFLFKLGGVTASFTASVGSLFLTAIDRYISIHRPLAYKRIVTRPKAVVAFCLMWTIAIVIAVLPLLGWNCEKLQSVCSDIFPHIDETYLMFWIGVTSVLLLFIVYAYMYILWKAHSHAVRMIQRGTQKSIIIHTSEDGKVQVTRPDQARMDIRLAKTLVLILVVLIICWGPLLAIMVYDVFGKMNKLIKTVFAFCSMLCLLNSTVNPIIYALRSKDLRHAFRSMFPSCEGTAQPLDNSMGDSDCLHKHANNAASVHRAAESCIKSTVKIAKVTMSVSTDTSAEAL

| Structure (SMILES) | Emax (Cannabinoid receptor 2 [1]) | Ki (Cannabinoid receptor 2 [2]) | Ki (Cannabinoid receptor 1) | EC50 (Cannabinoid receptor 2 [3]) |
| --- | --- | --- | --- | --- |
| Cc1c(C(=O)c2cccc3ccccc23)c2cccc3c2n1[C@H](CN1CCOCC1)CO3 | 64% | – | – | – |
| CCOc1ccc(Cc2nc3cc(N(C)C(C)=O)ccc3n2CC2CC2)cc1 | – | 1.35 µM | > 5 µM | – |
| CCN(CC)C(=O)c1ccc2c(c1)nc(Cc1ccc(Oc3ccccc3)cc1)n2CCC(C)C | 66% | 0.0049 µM | 2.4 µM | 0.0032 µM |
| CCOc1ccc(Cc2nc3cc(C(=O)N(CC)CC)ccc3n2Cc2cc[n+]([O-])cc2)cc1 | – | 0.588 µM | > 5 µM | – |
| CCOc1ccc(Cc2nc3cc(C(=O)N(CC)CC)ccc3n2CC2CCNCC2)cc1 | – | 2.92 µM | > 5 µM | – |
| CCOc1ccc(Cc2nc3cc(C(=O)N4CCCCC4)ccc3n2CC2CC2)cc1 | 45% | 0.0069 µM | > 5 µM | 0.003 µM |
| CCN(CC)C(=O)c1ccc2c(c1)nc(Cc1ccc(OC)cc1)n2CCC(C)C | 43% | 0.017 µM | > 5 µM | 0.0073 µM |
| CCOc1ccc(Cc2nc3cc(NC)ccc3n2CC2CC2)cc1 | – | 4.34 µM | > 5 µM | – |
| CCOc1ccc(Cc2nc3cc(N(C)C(=O)CC(C)C)ccc3n2CC2CC2)cc1 | 54% | 0.004 µM | > 5 µM | 0.0027 µM |
| CCCN(C)C(=O)c1ccc2c(c1)nc(Cc1ccc(OCC)cc1)n2CC1CC1 | 54% | 0.0076 µM | > 5 µM | 0.0032 µM |
| CCN(CC)C(=O)c1ccc2c(c1)nc(Cc1ccc(OC3CCC3)cc1)n2CCC(C)C | 73% | 0.044 µM | > 5 µM | 0.024 µM |
| CCOc1ccc(Cc2nc3cc(C(=O)N(CC)CC)ccc3n2Cc2ccco2)cc1 | 78% | 0.011 µM | > 5 µM | 0.0033 µM |
| CCOc1ccc(C(O)c2nc3cc(C(=O)N(CC)CC)ccc3n2CCC(C)C)cc1 (configuration not stated) | 70% | 0.057 µM | > 5 µM | – |
| CCOc1ccc(Cc2nc3cc(N(C)C(=O)N4CCCCC4)ccc3n2CC2CC2)cc1 | 60% | 0.004 µM | 3.48 µM | 0.0033 µM |
| CCN(CC)C(=O)c1ccc2c(c1)nc(Cc1ccc(O)cc1)n2CCC(C)C | – | 0.799 µM | > 5 µM | – |
| CCN(CC)C(=O)c1ccc2c(c1)nc(Cc1ccc(OCC3CC3)cc1)n2CCC(C)C | 75% | 0.053 µM | 4.19 µM | 0.043 µM |
| CCNC(=O)c1ccc2c(c1)nc(Cc1ccc(OCC)cc1)n2CC1CC1 | 53% | 0.063 µM | > 5 µM | 0.052 µM |
| CCOc1ccc(Cc2nc3cc(C(=O)N(CC)CC)ccc3n2C[C@H]2CCCO2)cc1 | 62% | 0.023 µM | > 5 µM | 0.0083 µM |
| CCOc1ccc(Cc2nc3cc(C(=O)N(CC)CC)ccc3n2Cc2ccccn2)cc1 | 77% | 0.039 µM | > 5 µM | 0.025 µM |
| CCOc1ccc(Cc2nc3cc(NC(C)=O)ccc3n2CC2CC2)cc1 | – | > 5 µM | > 5 µM | – |
| CCOc1ccc(Cc2nc3cc(N(C)C(=O)N(C)C)ccc3n2CC2CC2)cc1 | 55% | 0.041 µM | > 5 µM | 0.036 µM |
| CCOc1ccc(Cc2nc3cc(C(=O)N(CC)CC)ccc3n2CC2CC2)cc1 | 68% | 0.0041 µM | > 5 µM | 0.0021 µM |
| CCOc1ccc(Cc2nc3cc(N(C)C(=O)c4cccs4)ccc3n2CC2CC2)cc1 | 51% | 0.005 µM | 2.48 µM | 0.0026 µM |
| CCOc1ccc(Cc2nc3cc(C(=O)N(CC)CC)ccc3n2CC2CCOCC2)cc1 | 89% | 0.0039 µM | 1.21 µM | 0.001 µM |

| Structure (SMILES) | Emax (Cannabinoid receptor 2 [1]) | Ki (Cannabinoid receptor 2 [2]) | Ki (Cannabinoid receptor 1) | EC50 (Cannabinoid receptor 2 [3]) |
| --- | --- | --- | --- | --- |
| CCN(CC)C(=O)c1ccc2c(c1)nc(Cc1ccc(OC(C)C)cc1)n2CCC(C)C | 79% | 0.0045 µM | 4.68 µM | 0.0024 µM |
| CCOc1ccc(Cc2nc3cc(C(=O)N(CC)CC)ccc3n2Cc2ccccc2)cc1 | 88% | 0.012 µM | 4.77 µM | 0.0011 µM |
| CCCN(CCC)C(=O)c1ccc2c(c1)nc(Cc1ccc(OCC)cc1)n2CC1CC1 | 67% | 0.0028 µM | 2.61 µM | 0.002 µM |
| CCOc1ccc(Cc2nc3cc(N(C)C(=O)NC(C)C)ccc3n2CC2CC2)cc1 | 51% | 0.0057 µM | > 5 µM | 0.0064 µM |
| CCOc1ccc(Cc2nc3cc(C(=O)N(CC)CC)ccc3n2CC2CCCC2)cc1 | 79% | 0.001 µM | 0.491 µM | 0.0007 µM |
| CCOc1ccc(C(=O)c2nc3cc(C(=O)N(CC)CC)ccc3n2CCC(C)C)cc1 | 55% | 0.035 µM | > 5 µM | 0.025 µM |
| CCOc1ccc(Cc2nc3cc(C(=O)N(CC)CC)ccc3n2CC2CCC2)cc1 | 64% | 0.0016 µM | 3.12 µM | 0.0013 µM |
| CCOc1ccc(Cc2nc3cc(C(=O)N(C)C4CCCCC4)ccc3n2CC2CC2)cc1 | 60% | 0.011 µM | > 5 µM | 0.0042 µM |
| CCOc1ccc(Cc2nc3cc(C(=O)N(CC)CC)ccc3n2CC23CC4CC(CC(C4)C2)C3)cc1 | 81% | 0.0028 µM | 0.406 µM | 0.0013 µM |
| CCN(CC)C(=O)c1ccc2c(c1)nc(Cc1ccc(OC3CCCC3)cc1)n2CCC(C)C | 83% | 0.043 µM | > 5 µM | 0.018 µM |
| CCN(CC)C(=O)c1ccc2c(c1)nc(Cc1ccc(OCC(F)(F)F)cc1)n2CCC(C)C | 68% | 0.057 µM | > 5 µM | 0.065 µM |
| CCOc1ccc(Cc2nc3cc(C(=O)N(CC)CC)ccc3n2C[C@@H]2CCCO2)cc1 | 76% | 0.015 µM | > 5 µM | 0.0048 µM |
| CCOc1ccc(Cc2nc3cc(N(C)C(=O)N(CC)CC)ccc3n2CC2CC2)cc1 | 48% | 0.0059 µM | > 5 µM | 0.002 µM |
| CCOc1ccc(Cc2nc3cc(C(=O)N4CCCC4)ccc3n2CC2CC2)cc1 | 51% | 0.014 µM | > 5 µM | 0.0062 µM |
| CCOc1ccc(Cc2nc3cc(C(=O)N(CC)CC)ccc3n2Cc2ccncc2)cc1 | 78% | 0.016 µM | > 5 µM | 0.005 µM |
| CCOc1ccc(Cc2nc3cc(C(=O)N(CC)CC)ccc3n2CC2CCCCC2)cc1 | 79% | 0.0037 µM | 0.11 µM | 0.00052 µM |
| CCOc1ccc(Cc2nc3cc(C(=O)N(CC)CC)ccc3n2CC2CC2)nc1 | 63% | 0.027 µM | > 5 µM | 0.022 µM |
| CCOc1ccc(Cc2nc3cc(C(N)=O)ccc3n2CC2CC2)cc1 | – | > 5 µM | > 5 µM | – |
| CCOc1ccc(Cc2nc3cc(C(=O)N(CC)CC)ccc3n2CC2CC2)cn1 | – | – | > 5 µM | – |
| CCN(CC)C(=O)c1ccc2c(c1)nc(Cc1ccc(OC(F)(F)F)cc1)n2CCC(C)C | 29% | 0.025 µM | > 5 µM | 0.011 µM |
| CCN(CC)C(=O)c1ccc2c(c1)nc(Cc1ccc(OC3CCCCC3)cc1)n2CCC(C)C | – | 0.526 µM | > 5 µM | – |
| CCOc1ccc(Cc2nc3cc(C(=O)N(CC(F)(F)F)CC(F)(F)F)ccc3n2CC2CC2)cc1 | 51% | – | 4.53 µM | 0.002 µM |
| CCOc1ccc(Cc2nc3cc(C(=O)N(CC)CC)ccc3n2CCC(C)C)cc1 | 63% | – | > 5 µM | – |

From ChEMBL document CHEMBL1157439, “Novel benzimidazole derivatives as selective CB2 agonists” (Bioorg Med Chem Lett, 2008)
